# According to publication PMC9303465 (Hematological Oncology, 2022):
# Assay: Population PK analysis of venetoclax in AML patients
# Type: in vivo
# Method in brief: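 Plasma PK data were pooled from five studies: 771 R/R or treatment-naïve AML patients given ≥1 dose, with daily ramp-up to 400–1200 mg QD. Fitted by nonlinear mixed-effects modelling (FOCE-INT), using a prior CLL/SLL/NHL/healthy-volunteer model as informative priors. Race, azacitidine, decitabine and LDAC were tested stepwise (forward α=0.01, backward α=0.001) as multiplicative factors on CL/F, Vd/F and bioavailability. Validated by pcVPC (500 replicates); AUCss was taken from the planned dose.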
smiles,measurement,setting,value
CC1(C)CCC(CN2CCN(c3ccc(C(=O)NS(=O)(=O)c4ccc(NCC5CCOCC5)c([N+](=O)[O-])c4)c(Oc4cnc5[nH]ccc5c4)c3)CC2)=C(c2ccc(Cl)cc2)C1 [Venetoclax],Median exposure (AUCss) at 400 mg venetoclax,Asian patients,1.85 µg·days/mL
same,higher relative bioavailability in Asian than non‐Asian patients,Asian vs non-Asian AML patients,67%
same,Median exposure (AUCss) at 400 mg venetoclax,Non‐Asian patients,1.11 µg·days/mL
same,effect of co-administration on venetoclax CL/F,"P‐gp inhibitors, mild CYP3A inhibitors, azacitidine, decitabine, or LDAC",no effect
same,increase of venetoclax Vd/F with azacitidine,azacitidine co-administration,24%
same,decrease of venetoclax CL/F by moderate CYP3A inhibitors,co-administered moderate CYP3A inhibitors,19%
same,decrease of venetoclax CL/F by strong CYP3A inhibitors,co-administered strong CYP3A inhibitors,83%
same,effect of covariates on venetoclax exposure,"sex, mild to moderate hepatic impairment, mild to severe renal impairment, age, body weight",did not appear to have any effect
